Compounds with a hit are over-represented: about 4.6% of the library has one in this group of screens.
UCH37 DUB inh – human UCH37 deubiquitinating enzyme inhibition; purified proteasome/UCH37, Ub-AMC cleavage fluorescence; inhibition, % (concentration not given with the values); 330,000 compounds, 0.33% hits;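 active means mean inhibition over replicate wells above about 20%, limit read from the data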;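 further: 0% = compound-free wells with enzyme and 100% = wells lacking proteasome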
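Material: Human UCH37 enzyme supplied as purified proteasome complex | Schedule: 30 min compound-proteasome preincubation then 25 min substrate reaction, room temperature | Detection: AMC fluorescence from Ub-AMC cleavage, excitation 355 nm, emission 460 nm | Benchmarks: Wells without proteasome as full block, compound-free enzyme plus substrate as uninhibited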
HDAC3 inhib – blocks human histone deacetylase 3; recombinant HDAC3, fluorogenic peptide/trypsin coupled, fluorescence; AID 2718; O15379; 320,000 compounds, 0.15% hits; inhibition, % at 8.3 µM; in the data active means inhibition above about 26%, passing the limit was not always enough
FAS-TE inh – blocks the thioesterase domain of human fatty acid synthase | inhibition, % at 15 µM | recombinant FAS-TE, OMFH fluorogenic substrate, fluorescence endpoint | 360,000 compounds, 0.67% hits | AID 602261;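 active means compounds whose normalised, plate-corrected inhibition of enzyme fluorescence in the single-dose primary screen is 50% or more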;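 further: 0% = DMSO with enzyme and 100% = substrate without enzyme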
ALR H2O2 inh – inhibitors of human sulfhydryl oxidase ALR; P55789; purified ALR, DTT oxidation, H2O2 HRP-luminol luminescence; inhibition, % (concentration not given with the values); 290,000 compounds, 3.8% hits;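 active means mean replicate inhibition above about 79%, with every replicate also reaching it, limit read from the data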
Rtt109 Vps75 – C. albicans Rtt109 histone acetyltransferase inhibition. Q5AAJ8. purified Rtt109/Vps75, ThioGlo CoA-SH fluorescence, 4 h. inhibition, % at 34.9 µM. 330,000 compounds, 0.16% hits. AID 540336;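 active means inhibition of at least 50% in every replicate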
PfM18AAP inh – PfM18AAP enzyme inhibition; inhibition, % at 7.35 µM; recombinant PfM18AAP, H-Glu-NHMec fluorogenic cleavage; AID 1822; 290,000 compounds, 1.2% hits;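 active means inhibition above the campaign mean inhibition over all tested compounds plus 3 SD, cut at about 28% in these data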;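 further: 0% = plate median of test compound wells and 100% = 2 mM ZnCl2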
FAS-TE conf – FAS thioesterase (human) inhibition, confirmation | shares compounds with FAS-TE inh | recombinant FAS-TE, OMFH fluorogenic substrate, fluorescence | inhibition, % at 15 µM | 2,300 compounds, 45% hits | AID 624325;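 active means compounds inhibiting the enzyme by at least 50% at 15 µM in any one of the replicates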;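 further: 0% = enzyme with DMSO only and 100% = wells lacking enzyme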
An asterisk follows results filed as active.

`O=C(NCCc1ccc(Cl)cc1)C1CCCN(S(=O)(=O)c2cnc[nH]2)C1` (stereo unspecified) gave UCH37 DUB inh 4.2, HDAC3 inhib 3.5, FAS-TE inh -7.7, ALR H2O2 inh 12.0, Rtt109 Vps75 13.0 and PfM18AAP inh -9.8.
For O=C(NCCOc1ccccc1)c1cc([N+](=O)[O-])ccc1N1CCOCC1 the results were UCH37 DUB inh 12.0, HDAC3 inhib 1.0, FAS-TE inh 57.0*, ALR H2O2 inh 0.3, Rtt109 Vps75 -3.1 and FAS-TE conf 29.5.
Screening COc1ccc(OCC(=O)NN=Cc2ccc(OC)c(OC)c2C(=O)O)cc1 returned UCH37 DUB inh 0.5.
For Cc1ccc(-c2nnc3ccc(SCC(=O)N4CCCc5ccccc54)nn23)cc1 the results were UCH37 DUB inh 1.7, HDAC3 inhib -5.8, FAS-TE inh 73.7*, ALR H2O2 inh 2.1, Rtt109 Vps75 -4.9, PfM18AAP inh -4.6 and FAS-TE conf 70.0*.
CCOC(=O)[C@H]1[C@H]2COc3ccc(Br)cc3[C@@H]2N2C(=O)c3cc(F)c(F)cc3NC(=O)[C@@]12C was read as UCH37 DUB inh 3.0, HDAC3 inhib 10.0, FAS-TE inh 41.0 and Rtt109 Vps75 6.4.
CC(=O)c1ccc(Sc2ccccc2N)c([N+](=O)[O-])c1 was read as UCH37 DUB inh 4.1, HDAC3 inhib -6.9, FAS-TE inh 26.8, ALR H2O2 inh 60.1, Rtt109 Vps75 8.5 and PfM18AAP inh -1.2.
Screening Cc1onc(-c2c(Cl)cccc2Cl)c1-c1nc2cc(Cl)ccc2c(=O)o1 returned UCH37 DUB inh -1.9, FAS-TE inh 54.4*, PfM18AAP inh -4.3 and FAS-TE conf 3.1.
`COc1ccc(-c2nc(CN3CCC(C(=O)NC4CCCc5ccccc54)CC3)c(C)o2)cc1OC` (stereo unspecified) gave UCH37 DUB inh 3.4, FAS-TE inh -3.8 and Rtt109 Vps75 -1.0.
`O=C(CC(=O)N/N=C\c1ccc([N+](=O)[O-])cc1)NCCc1ccccc1` gave HDAC3 inhib -2.2, FAS-TE inh 52.5*, ALR H2O2 inh -2.0, Rtt109 Vps75 -3.3, PfM18AAP inh 12.5 and FAS-TE conf 50.2*.
Cc1cccc(C(=O)Oc2ccc(C=NNC(=O)c3cc(O)cc(O)c3)cc2)c1 was read as UCH37 DUB inh 4.2.
NCC(O)c1ccc(O)c(O)c1 (stereo unspecified) was read as UCH37 DUB inh 5.5, FAS-TE inh -2.7 and Rtt109 Vps75 1.2.
COc1ccccc1[C@@H]1C(c2ccccc2)=NN(c2ccccc2)[C@H]1C(=O)N1CCOC1=O was read as UCH37 DUB inh -171.3, FAS-TE inh 54.9*, Rtt109 Vps75 -5.3 and FAS-TE conf 21.4.
`COc1ccc(OC)c(S(=O)(=O)NN=Cc2cn(CC(N)=O)c3ccccc23)c1` gave UCH37 DUB inh 3.9.
`Cc1ccc(C(=O)N/C(=C/c2ccc(-c3ccc([N+](=O)[O-])cc3)o2)C(=O)NCCCN(C)C)cc1` gave UCH37 DUB inh 12.5, HDAC3 inhib 11.3, FAS-TE inh 56.7*, ALR H2O2 inh -6.9, Rtt109 Vps75 -3.7 and FAS-TE conf 55.8*.
For C(=Nc1ncnc2sccc12)NOCc1ccccc1 the results were UCH37 DUB inh 0.4.
For COc1ccccc1N(CC(=O)NN=Cc1ccc(C(=O)O)cc1)S(=O)(=O)c1ccc(C)cc1 the results were UCH37 DUB inh 3.0.
COc1ccccc1-c1cc(C(=O)N/N=C/C=C/c2ccccc2[N+](=O)[O-])c2ccccc2n1 was read as HDAC3 inhib -2.8, FAS-TE inh 63.2*, ALR H2O2 inh -5.6, Rtt109 Vps75 8.5, PfM18AAP inh 10.5 and FAS-TE conf 20.9.
Screening COc1ccc([C@H]2/C=C\CN(S(=O)(=O)c3cccc4cccnc34)[C@@H](C)C(=O)N2Cc2ccc(F)cc2)cc1 returned UCH37 DUB inh -1.4, HDAC3 inhib -6.7, FAS-TE inh 78.3*, ALR H2O2 inh -0.5, Rtt109 Vps75 -1.2 and FAS-TE conf 5.7.
`CCOc1cccc(-c2c(C(=O)NN=Cc3sccc3C)nnn2-c2nonc2N)c1` gave UCH37 DUB inh 0.3.
For O=C1N=c2ccc([N+](=O)[O-])cc2=C1c1sc(=O)[nH]c1O the results were HDAC3 inhib 1.4, FAS-TE inh 56.5*, ALR H2O2 inh 16.5, Rtt109 Vps75 -9.8, PfM18AAP inh 5.9 and FAS-TE conf 65.5*.
COc1cccc(-c2nc(CS(=O)CC(=O)NCCc3ccc(C)cc3)c(C)o2)c1 (stereo unspecified) was read as UCH37 DUB inh 2.2, HDAC3 inhib 3.7, FAS-TE inh -2.7, ALR H2O2 inh 13.7, Rtt109 Vps75 1.8 and PfM18AAP inh 0.4.
For CCOC(=O)[C@@H]1[C@H]2COc3ccc(Br)cc3[C@@H]2N2C(=O)N(c3cccc(Cl)c3)C(=O)[C@@]12C the results were UCH37 DUB inh 3.4, HDAC3 inhib 14.7, FAS-TE inh 73.3*, ALR H2O2 inh 0.2, Rtt109 Vps75 0.0 and FAS-TE conf 52.0*.
For COc1ccccc1N1CCN(N=C(C)c2ccccc2O)CC1 the results were UCH37 DUB inh 3.3.
Screening O=C(CCN1CCN(c2ccccc2)CC1)NN=Cc1ccc(O)c(O)c1O returned UCH37 DUB inh 7.6.
Screening CC(=O)c1cccc(-c2ccnc3c2CC(C(=O)Nc2ccc(F)c(Cl)c2)O3)c1 (stereo unspecified) returned FAS-TE inh 60.5* and FAS-TE conf 58.0*.
`CCCCc1nc(SCC(=O)Nc2nnc(CCCC)s2)n[nH]1` gave UCH37 DUB inh 4.1, HDAC3 inhib 0.6, FAS-TE inh -3.5, ALR H2O2 inh -2.1, Rtt109 Vps75 -0.8 and PfM18AAP inh 2.0.
For O=S(=O)(Nc1cccc(-c2ccc(N3CCCCCC3)nn2)c1)c1ccccc1Cl the results were UCH37 DUB inh 2.7, HDAC3 inhib -1.8, FAS-TE inh 50.1*, ALR H2O2 inh -4.8, Rtt109 Vps75 -2.5, PfM18AAP inh -2.3 and FAS-TE conf 10.7.
`C[C@]12C(=O)N(c3ccc(Cl)cc3)C(=O)N1[C@@H]1c3ccccc3OC[C@@H]1[C@H]2c1ccccc1` gave UCH37 DUB inh 0.9, HDAC3 inhib inconclusive, FAS-TE inh 54.9*, ALR H2O2 inh 6.8, Rtt109 Vps75 7.4 and FAS-TE conf 31.6.
For Cc1ccc(/C=N\NC(=O)C2CN(S(=O)(=O)c3ccccc3)CCN2S(=O)(=O)c2ccccc2)cc1 (stereo unspecified) the results were HDAC3 inhib 7.4, FAS-TE inh 80.6*, ALR H2O2 inh 1.1, Rtt109 Vps75 -4.8, PfM18AAP inh 1.2 and FAS-TE conf 19.4.
`CC(=NNC(=O)C12CCC(C)(C(=O)O1)C2(C)C)c1ccccc1O` (stereo unspecified) gave UCH37 DUB inh 2.5.

Assay outcomes: PubChem BioAssay, several laboratories
